Measured values reported in ChEMBL document CHEMBL1629579, “Correlating echinocandin MIC and kinetic inhibition of fks1 mutant glucan synthases for Candida albicans: implications for interpretive breakpoints” (Antimicrob Agents Chemother, 2009).
≈ marks a conversion by molar mass, not a printed value.

Tests used:
[1] = tested on: Candida albicans; experiment: Antimicrobial activity against Candida albicans 1002 by M27-A3 method; type: functional
Procedure, shortened: (§1)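 Broth microdilution per CLSI M27-A3 in RPMI 1640, with and without 50% human serum, in triplicate. C. krusei ATCC 6258 and C. parapsilosis ATCC 22019 served as quality-control strains. MIC reported as arithmetic mean of three repetitions on separate days.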

[2] = Inhibition of Candida albicans 205 1,3-beta-D-glucan synthase subunit FKS1p T1933C mutant
Procedure, shortened: (§2)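 Enzyme is product-entrapped 1,3-β-D-glucan synthase, enriched from membranes of each strain grown at 37°C with shaking in YPD broth to early stationary phase. Filtration polymerization assay uses [3H]UDPG, started by adding enzyme and run 60 min at 25°C. Echinocandins are added as serial dilutions, with 1% DMSO controls for anidulafungin. IC50 is from a variable-slope sigmoidal fit; values are triplicate arithmetic means.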

[3] = Inhibition of Candida albicans 5415 1,3-beta-D-glucan synthase subunit FKS1p T1933C mutant; procedure, shortened: as §2
[4] = tested on: Candida albicans; experiment: Activity at Candida albicans 194 1,3-beta-D-glucan synthase subunit FKS1p C1934T/G4082R mutant
Procedure, shortened: (§3)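 Product-entrapped 1,3-β-D-glucan synthase from cells grown in YPD at 37°C to early stationary phase. Wells held 50 mM HEPES pH 7.5, 10% glycerol, 1.5 mg/ml BSA, 25 mM KF, 1 mM EDTA, 25 μM GTP-γ-S, 1 μg enzyme and [3H]UDPG (0.015–2 mM). Reactions ran 60 min at 25°C. Vmax and Km came from Lineweaver-Burke plots, in triplicate.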

[5] = tested on: Candida albicans; experiment: Antimicrobial activity against Candida albicans SC5314 by M27-A3 method; type: functional; procedure, shortened: as §1
[6] = tested on: Candida albicans; experiment: Antimicrobial activity against Candida albicans 5415 harboring FKS1 T1933C mutant gene and FKS1 hotspot1 S645P mutant gene by M27-A3 method; type: functional
Procedure, shortened: (§4)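 Broth microdilution per CLSI M27-A3 in RPMI 1640, done in triplicate on three separate days. Each strain was tested with and without 50% human serum. C. krusei ATCC 6258 and C. parapsilosis ATCC 22019 served as QC strains. Arithmetic means are reported, and geometric means were used for comparison.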

[7] = tested on: Candida albicans; experiment: Antimicrobial activity against Candida albicans 90028 by M27-A3 method; type: functional; procedure, shortened: as §1
[8] = Inhibition of Candida albicans SC5314 1,3-beta-D-glucan synthase subunit FKS1p; procedure, shortened: as §2
[9] = Inhibition of Candida albicans 177 1,3-beta-D-glucan synthase subunit FKS1p T1922C mutant; procedure, shortened: as §2
[10] = tested on: Candida albicans; experiment: Antimicrobial activity against Candida albicans 85 harboring FKS1 C1934T mutant gene and FKS1 hotspot1 S645F mutant gene by M27-A3 method in presence of 50% human serum; type: functional; procedure, shortened: as §4
[11] = tested on: Candida albicans; experiment: Antimicrobial activity against Candida albicans 119 harboring FKS1 T1921C mutant gene and FKS1 hotspot1 F641L mutant gene by M27-A3 method in presence of 50% human serum; type: functional; procedure, shortened: as §4
[12] = tested on: Candida albicans; experiment: Antimicrobial activity against Candida albicans 3107 by M27-A3 method; type: functional; procedure, shortened: as §4
[13] = tested on: Candida albicans; experiment: Antimicrobial activity against Candida albicans 3795 by M27-A3 method; type: functional; procedure, shortened: as §1
[14] = tested on: Candida albicans; experiment: Activity at Candida albicans 121 1,3-beta-D-glucan synthase subunit FKS1p G4082A mutant; procedure, shortened: as §3
[15] = tested on: Candida albicans; experiment: Antimicrobial activity against Candida albicans A15-10 harboring FKS1 T1933C mutant gene and FKS1 hotspot1 S645P mutant gene by M27-A3 method; type: functional; procedure, shortened: as §4
[16] = tested on: Candida albicans; experiment: Activity at Candida albicans 89 1,3-beta-D-glucan synthase subunit FKS1p C1934A mutant; procedure, shortened: as §3
[17] = Inhibition of Candida albicans 1002 1,3-beta-D-glucan synthase subunit FKS1p
Procedure, shortened: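 Product-entrapped glucan synthase from YPD-grown cells (37°C, early stationary phase) in a filtration polymerization assay with [3H]UDPG. Echinocandin serial dilutions were added, with 1% DMSO in controls for anidulafungin. Reactions were started with enzyme, run 60 min at 25°C and stopped on ice. IC50 came from a variable-slope sigmoidal fit, in triplicate.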

[18] = tested on: Candida albicans; experiment: Antimicrobial activity against Candida albicans 177 harboring FKS1 T1922C mutant gene and FKS1 hotspot1 F641S mutant gene by M27-A3 method in presence of 50% human serum; type: functional; procedure, shortened: as §4
[19] = tested on: Candida albicans; experiment: Antimicrobial activity against Candida albicans 205 harboring FKS1 T1933C mutant gene and FKS1 hotspot1 S645P mutant gene by M27-A3 method; type: functional; procedure, shortened: as §4
[20] = tested on: Candida albicans; experiment: Antimicrobial activity against Candida albicans 89 harboring FKS1 C1934A mutant gene and FKS1 hotspot1 S645Y mutant gene by M27-A3 method in presence of 50% human serum; type: functional; procedure, shortened: as §4
[21] = tested on: Candida albicans; experiment: Activity at Candida albicans 5415 1,3-beta-D-glucan synthase subunit FKS1p T1933C mutant; procedure, shortened: as §3
[22] = Inhibition of Candida albicans 3107 1,3-beta-D-glucan synthase subunit FKS1p; procedure, shortened: as §2
[23] = tested on: Candida albicans; experiment: Antimicrobial activity against Candida albicans 194 harboring FKS1 C1934T/G4082R mutant gene and FKS1 hotspot1 S645F mutant gene and FKS1 hotspot2 R1361R/H mutant gene by M27-A3 method; type: functional; procedure, shortened: as §4
[24] = tested on: Candida albicans; experiment: Activity at Candida albicans 36082 1,3-beta-D-glucan synthase subunit FKS1p
Procedure, shortened: (§5)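 Glucan synthase from cells grown at 37°C with vigorous shaking to early stationary phase in YPD. Membrane enzyme enriched by product entrapment. Serial echinocandin dilutions; ANF controls held 1% DMSO. Reaction started by adding enzyme, run 60 min at 25°C in a filtration polymerization assay, stopped on ice. IC50 from a variable-slope sigmoidal fit; means of three repetitions on separate days.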

[25] = tested on: Candida albicans; experiment: Antimicrobial activity against Candida albicans 122 harboring FKS1 C1946A mutant gene and FKS1 hotspot1 P649H mutant gene by M27-A3 method; type: functional; procedure, shortened: as §4
[26] = tested on: Candida albicans; experiment: Activity at Candida albicans 90028 1,3-beta-D-glucan synthase subunit FKS1p; procedure, shortened: as §5
[27] = tested on: Candida albicans; experiment: Activity at Candida albicans 119 1,3-beta-D-glucan synthase subunit FKS1p T1921C mutant; procedure, shortened: as §3
[28] = tested on: Candida albicans; experiment: Antimicrobial activity against Candida albicans 2762 harboring FKS1 T1922C mutant gene and FKS1 hotspot1 F641S mutant gene by M27-A3 method in presence of 50% human serum; type: functional; procedure, shortened: as §4
[29] = tested on: Candida albicans; experiment: Antimicrobial activity against Candida albicans 177 harboring FKS1 T1922C mutant gene and FKS1 hotspot1 F641S mutant gene by M27-A3 method; type: functional; procedure, shortened: as §4
[30] = tested on: Candida albicans; experiment: Antimicrobial activity against Candida albicans 149 harboring FKS1 G1942T mutant gene and FKS1 hotspot1 D648Y mutant gene by M27-A3 method in presence of 50% human serum; type: functional; procedure, shortened: as §4
[31] = tested on: Candida albicans; experiment: Antimicrobial activity against Candida albicans 3795 by M27-A3 method in presence of 50% human serum; type: functional; procedure, shortened: as §4

In the case of `CC[C@H](C)C[C@H](C)CCCCCCCCC(=O)N[C@H]1C[C@@H](O)[C@@H](NCCN)NC(=O)[C@@H]2[C@@H](O)CCN2C(=O)[C@H]([C@H](O)CCN)NC(=O)[C@H]([C@H](O)[C@@H](O)c2ccc(O)cc2)NC(=O)[C@@H]2C[C@@H](O)CN2C(=O)[C@H]([C@@H](C)O)NC1=O` [CASPOFUNGIN], the MIC [1] is reported as 0.33 µg/mL (≈ 0.302 µM), the IC50 [2] is reported as 0.2454 µg/mL (≈ 0.224 µM) and the Ki [2] is reported as 1.48 µg/mL (≈ 1.35 µM). The IC50 [3] was 0.6981 µg/mL (≈ 0.639 µM), the Ki [3] was 2.12249 µg/mL (≈ 1.94 µM) and the Km [4] was 61 µM. It also gave a Vmax [4] of 5.81 nmol/min, an MIC [5] of 0.42 µg/mL (≈ 0.384 µM) and an MIC [6] of 8 µg/mL (≈ 7.32 µM). For the same compound, the MIC [7] was 0.21 µg/mL (≈ 0.192 µM), the Ki [8] was 0.00297 µg/mL (≈ 0.00272 µM) and the IC50 [9] was 1.091 µg/mL (≈ 0.998 µM). The Ki [9] was 1.8176 µg/mL (≈ 1.66 µM), the MIC [10] was 8 µg/mL and the MIC [11] was 8 µg/mL. For the same compound, the MIC [12] was 0.25 µg/mL (≈ 0.229 µM), the MIC [13] was 0.33 µg/mL (≈ 0.302 µM) and the Km [14] was 129 µM. The Vmax [14] was 4.41 nmol/min, the MIC [15] was 8 µg/mL (≈ 7.32 µM) and the Km [16] was 61 µM. For the same compound, the Vmax [16] was 2.51 nmol/min, the IC50 [17] was 0.00175 µg/mL (≈ 0.0016 µM) and the Ki [17] was 0.00626 µg/mL (≈ 0.00573 µM). For the same compound, the MIC [18] was 16 µg/mL, the MIC [19] was 8 µg/mL (≈ 7.32 µM) and the MIC [20] was 8 µg/mL. For the same compound, the Km [21] was 98 µM, the Vmax [21] was 3.12 nmol/min and the Ki [22] was 0.00879 µg/mL (≈ 0.00804 µM). The MIC [23] was 4 µg/mL (≈ 3.66 µM), the Km [24] was 89 µM and the Vmax [24] was 5.87 nmol/min. The MIC [25] was 4 µg/mL (≈ 3.66 µM), the Km [26] was 67 µM and the Vmax [26] was 4.71 nmol/min. The Km [27] was 54 µM, the Vmax [27] was 2.54 nmol/min and the MIC [28] was 8 µg/mL. For the same compound, the MIC [29] was 4 µg/mL (≈ 3.66 µM), the MIC [30] was 4 µg/mL and the MIC [31] was 0.5 µg/mL.
